From ChEMBL document CHEMBL3045504, “Activity of 1,4-benzoquinones against formosan subterranean termites (Coptotermes formosanus)” (2008)

How the values were obtained:
Assay type in all cases: functional
Coptotermes formosanus [1] = assay: Termiticidal activity against Coptotermes formosanus placed on 0.001 % wt/wt compound treated filter paper assessed as termite mortality measured 17 days post compound exposure
Procedure, shortened: (§1)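 Treated filter paper disks moistened with 100 µL water; 20 C. formosanus workers (third instar or greater) plus 1 soldier per dish from field colonies kept on spruce, ca. 100% RH, 26.6 °C. Daily mortality scored for 3 weeks; cumulative percent mortality from four replicates, each a different colony; water-only controls; ANOVA, protected Fisher LSD (P < 0.05) after arcsine square-root transform.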

Coptotermes formosanus [2] = assay: Termiticidal activity against Coptotermes formosanus placed on 0.01 % wt/wt compound treated filter paper assessed as termite mortality measured 17 days post compound exposure; procedure, shortened: as §1
Coptotermes formosanus [3] = assay: Termiticidal activity against Coptotermes formosanus placed on 0.05 % wt/wt compound treated filter paper assessed as termite mortality measured 17 days post compound exposure; procedure, shortened: as §1
Coptotermes formosanus [4] = assay: Termiticidal activity against Coptotermes formosanus placed on 0.1 % wt/wt compound treated filter paper assessed as termite mortality measured 17 days post compound exposure; procedure, shortened: as §1
Coptotermes formosanus [5] = assay: Termiticidal activity against Coptotermes formosanus placed on 0.5 % wt/wt compound treated filter paper assessed as termite mortality measured 17 days post compound exposure; procedure, shortened: as §1
Coptotermes formosanus [6] = assay: Termiticidal activity against Coptotermes formosanus placed on 0.001 % wt/wt compound treated filter paper assessed as termite mortality measured 13 days post compound exposure; procedure, shortened: as §1
Coptotermes formosanus [7] = assay: Termiticidal activity against Coptotermes formosanus placed on 0.01 % wt/wt compound treated filter paper assessed as termite mortality measured 13 days post compound exposure; procedure, shortened: as §1
Coptotermes formosanus [8] = assay: Termiticidal activity against Coptotermes formosanus placed on 0.05 % wt/wt compound treated filter paper assessed as termite mortality measured 13 days post compound exposure; procedure, shortened: as §1
Coptotermes formosanus [9] = assay: Termiticidal activity against Coptotermes formosanus placed on 0.1 % wt/wt compound treated filter paper assessed as termite mortality measured 13 days post compound exposure; procedure, shortened: as §1
Coptotermes formosanus [10] = assay: Termiticidal activity against Coptotermes formosanus placed on 0.5 % wt/wt compound treated filter paper assessed as termite mortality measured 13 days post compound exposure; procedure, shortened: as §1
Coptotermes formosanus [11] = assay: Termiticidal activity against Coptotermes formosanus placed on 0.001 % wt/wt compound treated filter paper assessed as termite mortality measured 11 days post compound exposure; procedure, shortened: as §1
Coptotermes formosanus [12] = assay: Termiticidal activity against Coptotermes formosanus placed on 0.01 % wt/wt compound treated filter paper assessed as termite mortality measured 11 days post compound exposure; procedure, shortened: as §1
Coptotermes formosanus [13] = assay: Termiticidal activity against Coptotermes formosanus placed on 0.05 % wt/wt compound treated filter paper assessed as termite mortality measured 11 days post compound exposure; procedure, shortened: as §1
Coptotermes formosanus [14] = assay: Termiticidal activity against Coptotermes formosanus placed on 0.1 % wt/wt compound treated filter paper assessed as termite mortality measured 11 days post compound exposure; procedure, shortened: as §1
Coptotermes formosanus [15] = assay: Termiticidal activity against Coptotermes formosanus placed on 0.001 % wt/wt compound treated filter paper assessed as termite mortality measured 9 days post compound exposure; procedure, shortened: as §1
Coptotermes formosanus [16] = assay: Termiticidal activity against Coptotermes formosanus placed on 0.01 % wt/wt compound treated filter paper assessed as termite mortality measured 9 days post compound exposure; procedure, shortened: as §1
Coptotermes formosanus [17] = assay: Termiticidal activity against Coptotermes formosanus placed on 0.05 % wt/wt compound treated filter paper assessed as termite mortality measured 9 days post compound exposure; procedure, shortened: as §1
Coptotermes formosanus [18] = assay: Termiticidal activity against Coptotermes formosanus placed on 0.1 % wt/wt compound treated filter paper assessed as termite mortality measured 9 days post compound exposure; procedure, shortened: as §1
Coptotermes formosanus [19] = assay: Termiticidal activity against Coptotermes formosanus placed on 0.5 % wt/wt compound treated filter paper assessed as termite mortality measured 9 days post compound exposure; procedure, shortened: as §1
Coptotermes formosanus [20] = assay: Termiticidal activity against Coptotermes formosanus placed on 0.001 % wt/wt compound treated filter paper assessed as termite mortality measured 6 days post compound exposure; procedure, shortened: as §1
Coptotermes formosanus [21] = assay: Termiticidal activity against Coptotermes formosanus placed on 0.01 % wt/wt compound treated filter paper assessed as termite mortality measured 6 days post compound exposure; procedure, shortened: as §1
Coptotermes formosanus [22] = assay: Termiticidal activity against Coptotermes formosanus placed on 0.05 % wt/wt compound treated filter paper assessed as termite mortality measured 6 days post compound exposure; procedure, shortened: as §1
Coptotermes formosanus [23] = assay: Termiticidal activity against Coptotermes formosanus placed on 0.1 % wt/wt compound treated filter paper assessed as termite mortality measured 6 days post compound exposure; procedure, shortened: as §1
Coptotermes formosanus [24] = assay: Termiticidal activity against Coptotermes formosanus placed on 0.5 % wt/wt compound treated filter paper assessed as termite mortality measured 6 days post compound exposure; procedure, shortened: as §1
Coptotermes formosanus [25] = assay: Termiticidal activity against Coptotermes formosanus placed on 1 % wt/wt compound treated filter paper assessed as termite mortality measured 21 days post compound exposure
Coptotermes formosanus [26] = assay: Termiticidal activity against Coptotermes formosanus placed on 1 % wt/wt compound treated filter paper assessed as termite mortality measured 11 days post compound exposure
Coptotermes formosanus [27] = assay: Termiticidal activity against Coptotermes formosanus placed on 1 % wt/wt compound treated filter paper assessed as termite mortality measured 3 days post compound exposure
Coptotermes formosanus [28] = assay: Termiticidal activity against Coptotermes formosanus placed on 0.5 % wt/wt compound treated filter paper assessed as termite mortality measured 21 days post compound exposure; procedure, shortened: as §1
Coptotermes formosanus [29] = assay: Termiticidal activity against Coptotermes formosanus placed on 0.5 % wt/wt compound treated filter paper assessed as termite mortality measured 11 days post compound exposure; procedure, shortened: as §1
Coptotermes formosanus [30] = assay: Antifeedant activity against Coptotermes formosanus placed on 0.5 % wt/wt compound treated filter paper assessed as filter paper consumption measured 21 days post compound exposure (reference value: 54.4 +/- 20.7 mg)
Coptotermes formosanus [31] = assay: Antifeedant activity against Coptotermes formosanus placed on 0.001 % wt/wt compound treated filter paper assessed as filter paper consumption measured 21 days post compound exposure
Coptotermes formosanus [32] = assay: Antifeedant activity against Coptotermes formosanus placed on 0.01 % wt/wt compound treated filter paper assessed as filter paper consumption measured 21 days post compound exposure
Coptotermes formosanus [33] = assay: Antifeedant activity against Coptotermes formosanus placed on 0.05 % wt/wt compound treated filter paper assessed as filter paper consumption measured 21 days post compound exposure
Coptotermes formosanus [34] = assay: Antifeedant activity against Coptotermes formosanus placed on 0.1 % wt/wt compound treated filter paper assessed as filter paper consumption measured 21 days post compound exposure (reference value: 54.4 +/- 20.7 mg)
Coptotermes formosanus [35] = assay: Antifeedant activity against Coptotermes formosanus placed on 1 % wt/wt compound treated filter paper assessed as filter paper consumption measured 21 days post compound exposure (reference value: 85 +/- 15.1 mg)
Coptotermes formosanus [36] = assay: Termiticidal activity against Coptotermes formosanus placed on 0.001 % wt/wt compound treated filter paper assessed as termite mortality measured 21 days post compound exposure; procedure, shortened: as §1
Coptotermes formosanus [37] = assay: Termiticidal activity against Coptotermes formosanus placed on 0.01 % wt/wt compound treated filter paper assessed as termite mortality measured 21 days post compound exposure; procedure, shortened: as §1
Coptotermes formosanus [38] = assay: Termiticidal activity against Coptotermes formosanus placed on 0.05 % wt/wt compound treated filter paper assessed as termite mortality measured 21 days post compound exposure; procedure, shortened: as §1
Coptotermes formosanus [39] = assay: Termiticidal activity against Coptotermes formosanus placed on 0.1 % wt/wt compound treated filter paper assessed as termite mortality measured 21 days post compound exposure; procedure, shortened: as §1

CC1=CC(=O)C(C(C)C)=CC1=O [THYMOQUINONE]
mortality (Coptotermes formosanus [1]): 5% | mortality (Coptotermes formosanus [2]): 5% | mortality (Coptotermes formosanus [3]): 6.7% | mortality (Coptotermes formosanus [4]): 8.3% | mortality (Coptotermes formosanus [5]): 11.7% | mortality (Coptotermes formosanus [6]): 1.7% | mortality (Coptotermes formosanus [7]): 5% | mortality (Coptotermes formosanus [8]): 6.7% | mortality (Coptotermes formosanus [9]): 6.7% | mortality (Coptotermes formosanus [10]): 10% | mortality (Coptotermes formosanus [11]): 1.7% | mortality (Coptotermes formosanus [12]): 3.3% | mortality (Coptotermes formosanus [13]): 0% | mortality (Coptotermes formosanus [14]): 1.7% | mortality (Coptotermes formosanus [15]): 1.7% | mortality (Coptotermes formosanus [16]): 3.3% | mortality (Coptotermes formosanus [17]): 0% | mortality (Coptotermes formosanus [18]): 1.7% | mortality (Coptotermes formosanus [19]): 6.7% | mortality (Coptotermes formosanus [20]): 0% | mortality (Coptotermes formosanus [21]): 0% | mortality (Coptotermes formosanus [22]): 0% | mortality (Coptotermes formosanus [23]): 0% | mortality (Coptotermes formosanus [24]): 1.7% | mortality (Coptotermes formosanus [25]): 100% | mortality (Coptotermes formosanus [26]): 100% | mortality (Coptotermes formosanus [27]): 100% | mortality (Coptotermes formosanus [28]): 18.3% | mortality (Coptotermes formosanus [29]): 6.7% | Activity (Coptotermes formosanus [30]): 93.1 mg | Activity (Coptotermes formosanus [31]): 80.6 mg | Activity (Coptotermes formosanus [32]): 75.4 mg | Activity (Coptotermes formosanus [33]): 74 mg | Activity (Coptotermes formosanus [34]): 83.5 mg | Activity (Coptotermes formosanus [35]): 0 mg | mortality (Coptotermes formosanus [36]): 5% | mortality (Coptotermes formosanus [37]): 11.7% | mortality (Coptotermes formosanus [38]): 8.3% | mortality (Coptotermes formosanus [39]): 8.3%
